Results as given in ChEMBL document CHEMBL4219194, “Diversity-oriented synthesis of pyrazoles derivatives from flavones and isoflavones leads to the discovery of promising reversal agents of fluconazole resistance in Candida albicans” (2018).
In brackets after ≈: the same amount, converted by molar mass.

What was measured:
Format in all cases: functional
Candida albicans [1] = experiment: Antifungal activity against Candida albicans SC5314 after 48 hrs by broth microdilution method; conditions: SC5314, 48 h
Summary of the method: (§1)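 MIC80 read by broth microdilution, with fluconazole as the positive antifungal agent. Values are reported in µg/mL as means of three independent experiments. Strains: wild-type SC5314 and DSY654, which lacks the Cdr1 and Cdr2 efflux pumps.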

Candida albicans [2] = experiment: Antifungal activity against CDR1 and CDR2 efflux pump deficient Candida albicans DSY654 after 48 hrs by broth microdilution method; conditions: DSY654, 48 h; summary of the method: as §1
Candida albicans [3] = experiment: Antifungal activity against fluconazole-resistant Candida albicans 28A after 48 hrs by broth microdilution method
Summary of the method: (§2)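 Clinical fluconazole-resistant isolates tested in broth microdilution with the compound alone. The endpoint is MIC80, the lowest concentration giving 80% growth inhibition, in µg/mL.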

Candida albicans [4] = experiment: Synergistic antifungal activity against fluconazole-resistant Candida albicans 28A after 48 hrs in presence of fluconazole by broth microdilution checkerboard method
Summary of the method: (§3)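 Checkerboard dose-response matrix on strain 28A with gradients of fluconazole and the test compound in RPMI 1640, read after 48 h at 35 °C. MIC80 is taken alone and in combination, and FICI is calculated. Synergy is FICI ≤0.5, indifference >0.5-4, and antagonism >4.0.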

Candida albicans [5] = experiment: Potentiation of fluconazole-induced antifungal activity against fluconazole-resistant Candida albicans 28A assessed as fluconazole MIC80 after 48 hrs by broth microdilution checkerboard method; summary of the method: as §3
Candida albicans [6] = experiment: Potentiation of fluconazole-induced antifungal activity against fluconazole-resistant Candida albicans 28A after 48 hrs by broth microdilution checkerboard method; summary of the method: as §3
Candida albicans [7] = experiment: Synergistic antifungal activity against drug-resistant Candida albicans 28I after 48 hrs in presence of fluconazole by broth microdilution checkerboard method
Summary of the method: (§4)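 Broth microdilution checkerboard of fluconazole crossed with the test compound against clinical FLC-resistant isolates. MIC80 is read for each agent alone and in combination, and FICI is calculated. Synergy is FICI ≤0.5, indifference >0.5-4, and antagonism >4.0.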

Candida albicans [8] = experiment: Potentiation of fluconazole-induced antifungal activity against drug-resistant Candida albicans 28I assessed as fluconazole MIC80 after 48 hrs by broth microdilution checkerboard method; summary of the method: as §4
Candida albicans [9] = experiment: Potentiation of fluconazole-induced antifungal activity against drug-resistant Candida albicans 28I after 48 hrs by broth microdilution checkerboard method; summary of the method: as §4
Candida albicans [10] = experiment: Antifungal activity against drug-resistant Candida albicans 28I after 48 hrs by broth microdilution method; summary of the method: as §2
Candida albicans [11] = experiment: Antifungal activity against drug-resistant Candida albicans 28J after 48 hrs by broth microdilution method; summary of the method: as §2
Candida albicans [12] = experiment: Synergistic antifungal activity against drug-resistant Candida albicans 28J after 48 hrs in presence of fluconazole by broth microdilution checkerboard method; summary of the method: as §4
Candida albicans [13] = experiment: Potentiation of fluconazole-induced antifungal activity against drug-resistant Candida albicans 28J assessed as fluconazole MIC80 after 48 hrs by broth microdilution checkerboard method; summary of the method: as §4
Candida albicans [14] = experiment: Potentiation of fluconazole-induced antifungal activity against drug-resistant Candida albicans 28J after 48 hrs by broth microdilution checkerboard method; summary of the method: as §4

**Q.** With `COc1ccc(-c2cnn(-c3ccccc3)c2-c2c(O)cc(OC)cc2OC)cc1` as the molecule, how does the MIC80 (Candida albicans [1]) read?
**A.** Its MIC80 is greater than 128 µg/mL.

**Q.** And the MIC80 (Candida albicans [2])?
**A.** The MIC80 was greater than 128 µg/mL.

**Q.** What about the MIC80 (Candida albicans [3]) of the same molecule?
**A.** Its MIC80 is greater than 128 µg/mL.

**Q.** And the MIC80 (Candida albicans [4])?
**A.** The MIC80 was greater than 128 µg/mL.

**Q.** What about the MIC80 (Candida albicans [5]) of the same molecule?
**A.** Its MIC80 is greater than 128 µg/mL.

**Q.** What about the “fractional inhibitory concentration index (FICI)” value (Candida albicans [6]) of the same molecule?
**A.** Its value is 2.

**Q.** `COc1ccc(-c2cc(-c3ccccc3)nn2CCO)c(O)c1OC` was tested. Which MIC80 (Candida albicans [1]) did it give?
**A.** The MIC80 was greater than 128 µg/mL.

**Q.** And the MIC80 (Candida albicans [2])?
**A.** The MIC80 was greater than 128 µg/mL.

**Q.** And the MIC80 (Candida albicans [3])?
**A.** Its MIC80 is greater than 128 µg/mL.

**Q.** And the MIC80 (Candida albicans [4])?
**A.** Its MIC80 is greater than 128 µg/mL.

**Q.** And the MIC80 (Candida albicans [5])?
**A.** Its MIC80 is greater than 128 µg/mL.

**Q.** And the “fractional inhibitory concentration index (FICI)” value (Candida albicans [6])?
**A.** The value was 2.

**Q.** For `OCCn1cc(-c2ccc(O)cc2)c(-c2ccc(O)c(C3OC(CO)C(O)C(O)C3O)c2O)n1` (stereo not given), which MIC80 (Candida albicans [1]) is on record?
**A.** The MIC80 was greater than 128 µg/mL.

**Q.** What about the MIC80 (Candida albicans [2]) of the same molecule?
**A.** Its MIC80 is greater than 128 µg/mL.

**Q.** What about the MIC80 (Candida albicans [3]) of the same molecule?
**A.** Its MIC80 is greater than 128 µg/mL.

**Q.** What about the MIC80 (Candida albicans [4]) of the same molecule?
**A.** The MIC80 was greater than 128 µg/mL.

**Q.** What about the MIC80 (Candida albicans [5]) of the same molecule?
**A.** The MIC80 was greater than 128 µg/mL.

**Q.** What about the “fractional inhibitory concentration index (FICI)” value (Candida albicans [6]) of the same molecule?
**A.** Its value is 2.

**Q.** What does the source list for `COc1cc(O)c(-c2cc(-c3ccccc3)nn2-c2ccccc2)c(OC)c1`?
**A.** MIC80 (Candida albicans [1]): > 128 µg/mL; MIC80 (Candida albicans [2]): > 128 µg/mL; MIC80 (Candida albicans [3]): > 128 µg/mL; MIC80 (Candida albicans [4]): > 128 µg/mL; MIC80 (Candida albicans [5]): > 128 µg/mL; fractional inhibitory concentration index (FICI) (Candida albicans [6]): 2

**Q.** Which results are given for `COc1ccc(-n2nc(-c3ccccc3)cc2-c2ccc(OC)c(OC)c2O)cc1`?
**A.** MIC80 (Candida albicans [1]): > 128 µg/mL; MIC80 (Candida albicans [2]): 8 µg/mL (≈ 19.9 µM); MIC80 (Candida albicans [3]): > 128 µg/mL; MIC80 (Candida albicans [4]): > 128 µg/mL; MIC80 (Candida albicans [5]): > 128 µg/mL; fractional inhibitory concentration index (FICI) (Candida albicans [6]): 2

**Q.** How did the MIC80 (Candida albicans [1]) turn out when `COc1ccc(-n2nc(-c3ccccc3)cc2-c2c(O)cc(OC)c(OC)c2OC)cc1` was run?
**A.** The MIC80 was greater than 128 µg/mL.

**Q.** What about the MIC80 (Candida albicans [2]) of the same molecule?
**A.** Its MIC80 is 4 µg/mL (≈ 9.25 µM).

**Q.** And the MIC80 (Candida albicans [3])?
**A.** Its MIC80 is greater than 128 µg/mL.

**Q.** What about the MIC80 (Candida albicans [4]) of the same molecule?
**A.** The MIC80 was greater than 128 µg/mL.

**Q.** What about the MIC80 (Candida albicans [5]) of the same molecule?
**A.** The MIC80 was greater than 128 µg/mL.

**Q.** And the “fractional inhibitory concentration index (FICI)” value (Candida albicans [6])?
**A.** Its value is 2.

**Q.** Which MIC80 (Candida albicans [1]) does the source give for `COc1cc(O)c(-c2cc(-c3ccccc3)n(CCO)n2)c(OC)c1` here?
**A.** Its MIC80 is greater than 128 µg/mL.

**Q.** And the MIC80 (Candida albicans [2])?
**A.** The MIC80 was 4 µg/mL (≈ 11.8 µM).

**Q.** And the MIC80 (Candida albicans [3])?
**A.** The MIC80 was greater than 128 µg/mL.

**Q.** What about the MIC80 (Candida albicans [4]) of the same molecule?
**A.** The MIC80 was 32 µg/mL.

**Q.** What about the MIC80 (Candida albicans [5]) of the same molecule?
**A.** Its MIC80 is 2 µg/mL.

**Q.** And the “fractional inhibitory concentration index (FICI)” value (Candida albicans [6])?
**A.** Its value is 0.266.

**Q.** What does the source list for `COc1cc(O)c(-c2cc(-c3ccccc3)n[nH]2)c(OC)c1`?
**A.** MIC80 (Candida albicans [1]): 8 µg/mL (≈ 27 µM); MIC80 (Candida albicans [2]): 1 µg/mL (≈ 3.37 µM); MIC80 (Candida albicans [3]): 32 µg/mL (≈ 108 µM); MIC80 (Candida albicans [4]): 8 µg/mL; MIC80 (Candida albicans [5]): 0.25 µg/mL; fractional inhibitory concentration index (FICI) (Candida albicans [6]): 0.252; MIC80 (Candida albicans [7]): 8 µg/mL; MIC80 (Candida albicans [8]): 0.25 µg/mL; fractional inhibitory concentration index (FICI) (Candida albicans [9]): 0.252; MIC80 (Candida albicans [10]): 32 µg/mL (≈ 108 µM); MIC80 (Candida albicans [11]): 32 µg/mL (≈ 108 µM); MIC80 (Candida albicans [12]): 8 µg/mL; MIC80 (Candida albicans [13]): 0.5 µg/mL; fractional inhibitory concentration index (FICI) (Candida albicans [14]): 0.254

**Q.** How did the MIC80 (Candida albicans [1]) turn out when `COc1ccc(-n2nc(-c3c(O)cc(OC)c(OC)c3OC)cc2-c2ccccc2)cc1` was run?
**A.** The MIC80 was greater than 128 µg/mL.

**Q.** What about the MIC80 (Candida albicans [2]) of the same molecule?
**A.** Its MIC80 is greater than 128 µg/mL.

**Q.** And the MIC80 (Candida albicans [3])?
**A.** The MIC80 was greater than 128 µg/mL.

**Q.** What about the MIC80 (Candida albicans [4]) of the same molecule?
**A.** Its MIC80 is greater than 128 µg/mL.

**Q.** What about the MIC80 (Candida albicans [5]) of the same molecule?
**A.** The MIC80 was greater than 128 µg/mL.

**Q.** What about the “fractional inhibitory concentration index (FICI)” value (Candida albicans [6]) of the same molecule?
**A.** Its value is 2.

**Q.** Which MIC80 (Candida albicans [1]) does the source give for `COc1ccc(-c2cn(-c3ccccc3)nc2-c2c(O)cc(OC)cc2OC)cc1` here?
**A.** The MIC80 was greater than 128 µg/mL.

**Q.** And the MIC80 (Candida albicans [2])?
**A.** Its MIC80 is greater than 128 µg/mL.

**Q.** What about the MIC80 (Candida albicans [3]) of the same molecule?
**A.** Its MIC80 is greater than 128 µg/mL.

**Q.** What about the MIC80 (Candida albicans [4]) of the same molecule?
**A.** Its MIC80 is greater than 128 µg/mL.

**Q.** And the MIC80 (Candida albicans [5])?
**A.** The MIC80 was greater than 128 µg/mL.

**Q.** And the “fractional inhibitory concentration index (FICI)” value (Candida albicans [6])?
**A.** Its value is 2.

**Q.** `COc1cc(O)c(-c2cc(-c3ccccc3)nn2-c2ccccc2)c(OC)c1OC` was tested. Which MIC80 (Candida albicans [1]) did it give?
**A.** The MIC80 was greater than 128 µg/mL.

**Q.** And the MIC80 (Candida albicans [2])?
**A.** The MIC80 was greater than 128 µg/mL.

**Q.** And the MIC80 (Candida albicans [3])?
**A.** Its MIC80 is greater than 128 µg/mL.

**Q.** What about the MIC80 (Candida albicans [4]) of the same molecule?
**A.** Its MIC80 is greater than 128 µg/mL.

**Q.** What about the MIC80 (Candida albicans [5]) of the same molecule?
**A.** The MIC80 was greater than 128 µg/mL.

**Q.** What about the “fractional inhibitory concentration index (FICI)” value (Candida albicans [6]) of the same molecule?
**A.** Its value is 2.

**Q.** Which MIC80 (Candida albicans [1]) does the source give for `COc1cc(O)c(-c2cc(-c3ccccc3)n(-c3ccccc3)n2)c(OC)c1OC` here?
**A.** Its MIC80 is greater than 128 µg/mL.

**Q.** What about the MIC80 (Candida albicans [2]) of the same molecule?
**A.** Its MIC80 is greater than 128 µg/mL.

**Q.** And the MIC80 (Candida albicans [3])?
**A.** Its MIC80 is greater than 128 µg/mL.

**Q.** And the MIC80 (Candida albicans [4])?
**A.** The MIC80 was greater than 128 µg/mL.

**Q.** What about the MIC80 (Candida albicans [5]) of the same molecule?
**A.** Its MIC80 is greater than 128 µg/mL.

**Q.** And the “fractional inhibitory concentration index (FICI)” value (Candida albicans [6])?
**A.** The value was 2.

**Q.** Which MIC80 (Candida albicans [1]) does the source give for `OC(Cn1cncn1)(Cn1cncn1)c1ccc(F)cc1F` [FLUCONAZOLE] here?
**A.** The MIC80 was 2 µg/mL (≈ 6.53 µM).

**Q.** What about the MIC80 (Candida albicans [2]) of the same molecule?
**A.** Its MIC80 is 0.25 µg/mL (≈ 0.816 µM).

**Q.** And the MIC80 (Candida albicans [3])?
**A.** Its MIC80 is greater than 128 µg/mL.

**Q.** What about the MIC80 (Candida albicans [10]) of the same molecule?
**A.** Its MIC80 is greater than 128 µg/mL.

**Q.** What about the MIC80 (Candida albicans [11]) of the same molecule?
**A.** The MIC80 was greater than 128 µg/mL.
